Results from ChEMBL document CHEMBL5344467, “Improving Activity of New Arylurea Agents against Multidrug-Resistant and Biofilm-Producing Staphylococcus epidermidis” (ACS Med Chem Lett, 2024).
≈ marks a conversion by molar mass, not a printed value. Calls of active or inactive are those of the source. The rule behind the calls is not given here.

What was measured:
[1] = test system: Cell membrane; assay: Induction of cell membrane permeability Staphylococcus epidermidis clinical isolate 23 assessed as residual polarized cells at 0.4 ug/ml by Texas Red-H/FITC-H staining based flow cytometry (reference value: 69.6%); assay type: subcellular; details: dose 0.4 µg/ml
In short: (§1)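 Membrane potential read by flow cytometry. Bacteria were stained with DiOC2, then exposed to the agent; red fluorescence marks polarized cells and green marks depolarized cells. CCCP served as the positive control and daptomycin as the depolarizing reference at 0.4 μg/mL. Test concentrations were 0.8, 1.6 and 3.125 μg/mL, with a 15 min exposure.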

[2] = test system: Cell membrane; assay: Induction of cell membrane permeability Staphylococcus epidermidis clinical isolate 23 assessed as depolarized cells at 0.4 ug/ml by Texas Red-H/FITC-H staining based flow cytometry (reference value: 2.7%); assay type: subcellular; details: dose 0.4 µg/ml; in short: as §1
[3] = test system: Staphylococcus epidermidis; assay: Antibacterial activity against multidrug-resistant and biofilm producer Staphylococcus epidermidis ATCC 35984 assessed as inhibition of bacterial growth by broth microdilution method; assay type: functional
In short: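 Preliminary MIC screen by broth microdilution against three reference strains (methicillin-susceptible, multidrug-resistant/biofilm-producing S. epidermidis, and biofilm-producing S. aureus); MIC reported in μg/mL.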

[4] = Selectivity index, ratio of IC50 for cytotoxicity against rat H9c2 cells to MIC for antibacterial activity against multidrug resistant Staphylococcus epidermidis clinical isolates; assay type: toxicity, cell-based; details: read-out: Selectivity Index
In short: (§2)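 SI is IC50 divided by the mean MIC across clinical multidrug-resistant S. epidermidis isolates (81 strains). IC50 came from an MTT assay after 24 h treatment of H9c2 cardiomyocytes or BJ skin fibroblasts, n = 3. MIC was measured by broth microdilution.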

[5] = Selectivity index, ratio of IC50 for cytotoxicity against human BJ cells to MIC for antibacterial activity against multidrug resistant Staphylococcus epidermidis clinical isolates; assay type: toxicity, cell-based; details: read-out: Selectivity Index; in short: as §2
[6] = Selectivity index, ratio of IC50 for rat H9c2 cells to IC50 for human BJ cells; assay type: toxicity; details: H9c2 cells and BJ cells, read-out: Ratio IC50
[7] = test system: Staphylococcus epidermidis; assay: Antibiofilm activity against Staphylococcus epidermidis clinical isolates assessed as eradication of existing biofilms measured after 24 hrs by confocal laser scanning microscopy analysis; assay type: functional
[8] = test system: Staphylococcus epidermidis; assay: Antibiofilm activity against Staphylococcus epidermidis clinical isolates assessed as inhibition of biofilm formation measured after 24 hrs by confocal laser scanning microscopy analysis; assay type: functional
[9] = test system: Acinetobacter baumannii; assay: Antibacterial activity against Acinetobacter baumannii ATCC 19606 assessed as inhibition of bacterial growth by broth microdilution method; assay type: functional
[10] = test system: Escherichia coli; assay: Antibacterial activity against Escherichia coli ATCC 25922 assessed as inhibition of bacterial growth by broth microdilution method; assay type: functional
[11] = test system: Pseudomonas aeruginosa; assay: Antibacterial activity against Pseudomonas aeruginosa ATCC 27853 assessed as inhibition of bacterial growth by broth microdilution method; assay type: functional
[12] = test system: Cell membrane; assay: Induction of cell membrane permeability Staphylococcus epidermidis clinical isolate 23 assessed as residual polarized cells by Texas Red-H/FITC-H staining based flow cytometry (reference value: 69.6%); assay type: subcellular; in short: as §1
[13] = test system: Cell membrane; assay: Induction of cell membrane permeability Staphylococcus epidermidis clinical isolate 23 assessed as depolarized cells by Texas Red-H/FITC-H staining based flow cytometry (reference value: 2.7%); assay type: subcellular; in short: as §1
[14] = test system: Staphylococcus epidermidis; assay: Antibiofilm activity against Staphylococcus epidermidis clinical isolate 25 assessed as inhibition of biofilm formation measured after 24 hrs by confocal laser scanning microscopy analysis; assay type: functional
In short: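 Clinical S. epidermidis strain no. 25 biofilm exposed to compound for 24 h, stained with FilmTracer SYPRO Ruby biofilm matrix stain, and imaged by confocal microscopy. Untreated compact biofilm served as control.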

[15] = test system: Staphylococcus epidermidis; assay: Bacteriostatic activity Staphylococcus epidermidis clinical isolate 44 at 0.4 to 25 ug/ml measured upto 1000 mins by broth microdilution method; assay type: functional, organism-based; details: dose 0.4-25 µg/ml
[16] = test system: Cell membrane; assay: Induction of cell membrane permeability Staphylococcus epidermidis clinical isolate 23 assessed as residual polarized cells at 0.8 ug/ml by Texas Red-H/FITC-H staining based flow cytometry (reference value: 69.6%); assay type: subcellular; details: dose 0.8 µg/ml
In short: (§3)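 Clinical S. epidermidis no. 23 cells were first stained with DiOC2, then treated with compound. Membrane potential was read by flow cytometry within 15 min: red marks polarized cells, green marks depolarized cells. Controls were DiOC2-only cells (negative), CCCP (positive), and daptomycin at 0.4 μg/mL as a depolarizing reference.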

[17] = test system: Cell membrane; assay: Induction of cell membrane permeability Staphylococcus epidermidis clinical isolate 23 assessed as depolarized cells at 0.8 ug/ml by Texas Red-H/FITC-H staining based flow cytometry (reference value: 2.7%); assay type: subcellular; details: dose 0.8 µg/ml; in short: as §3
[18] = test system: Cell membrane; assay: Induction of cell membrane permeability Staphylococcus epidermidis clinical isolate 23 assessed as residual polarized cells at 1.6 ug/ml by Texas Red-H/FITC-H staining based flow cytometry (reference value: 69.6%); assay type: subcellular; details: dose 1.6 µg/ml
In short: (§4)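 Cells stained with DiOC2, then exposed to test agent (0.8, 1.6, 3.125 μg/mL tested); CCCP positive control, daptomycin 0.4 μg/mL reference depolarizer, DiOC2-only negative control. Membrane potential read by flow cytometry as red (polarized) versus green (depolarized) cell populations; depolarization assessed within 15 min.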

[19] = test system: Cell membrane; assay: Induction of cell membrane permeability Staphylococcus epidermidis clinical isolate 23 assessed as depolarized cells at 1.6 ug/ml by Texas Red-H/FITC-H staining based flow cytometry (reference value: 2.7%); assay type: subcellular; details: dose 1.6 µg/ml; in short: as §4
[20] = test system: Cell membrane; assay: Induction of cell membrane permeability Staphylococcus epidermidis clinical isolate 23 assessed as depolarized cells at 3.125 ug/ml by Texas Red-H/FITC-H staining based flow cytometry (reference value: 2.7%); assay type: subcellular; details: dose 3.125 µg/ml; in short: as §3

Work on CCCCCCCCCC(=O)N[C@@H](Cc1c[nH]c2ccccc12)C(=O)N[C@H](CC(N)=O)C(=O)N[C@@H](CC(=O)O)C(=O)N[C@@H]1C(=O)NCC(=O)N[C@@H](CCCN)C(=O)N[C@@H](CC(=O)O)C(=O)N[C@H](C)C(=O)N[C@@H](CC(=O)O)C(=O)NCC(=O)N[C@H](CO)C(=O)N[C@@H]([C@H](C)CC(=O)O)C(=O)N[C@@H](CC(=O)c2ccccc2N)C(=O)O[C@@H]1C yielded an Activity [1] of 1.3% and an Activity [2] of 7.2%.
For O=S(=O)(NC1CCN(CCC(Oc2ccc(C(F)(F)F)cc2)c2cccs2)CC1)c1cccc(Br)c1 (racemic), the MIC [3] was 0.4 µg/mL (≈ 0.663 µM).
For O=S(=O)(NC1CCN(CCC(Oc2ccc(C(F)(F)F)cc2)c2cccs2)CC1)c1cccc(C(F)(F)F)c1 (racemic), the MIC [3] was 0.2 µg/mL (≈ 0.337 µM).
O=S(=O)(NC1CCN(CCC(Oc2ccc(C(F)(F)F)cc2)c2cccs2)CC1)c1cccc(Cl)c1 (racemic) showed a selectivity ratio [4] of 2.8, a selectivity ratio [5] of 1 and a selectivity ratio [6] of 2. For the same compound, the MBEC90 [7] was “>=125 ug ml-1” and the MBIC90 [8] was “>=125 ug ml-1”.
With O=S(=O)(NC1CCN(CCC(Oc2cccc(C(F)(F)F)c2)c2ccccc2)CC1)c1cccc(Cl)c1 (racemic) the MIC [9] was ≥ 25 µg/mL, the MIC [10] was ≥ 25 µg/mL and the MIC [11] was ≥ 25 µg/mL.
Work on O=S(=O)(NC1CCN(CCC(Oc2ccc(C(F)(F)F)cc2)c2ccccc2)CC1)c1cccc(Cl)c1 (racemic) yielded a selectivity ratio [4] of 0.7, a selectivity ratio [5] of 0.4 and a selectivity ratio [6] of 2. The MBEC90 [7] was “>=125 ug ml-1” and the MBIC90 [8] was “>=125 ug ml-1”.
For N#CC(C#N)=NNc1cccc(Cl)c1, the Activity [12] was 0.1% and the Activity [13] was 73.4%.
With O=C(Nc1cccc(Cl)c1)NC1CCN(CCC(Oc2ccc(C(F)(F)F)cc2)c2cccs2)CC1 (racemic) the selectivity ratio [4] was 15.3, the selectivity ratio [5] was 7.5 and the MIC [9] was > 50 µg/mL. The MIC [10] was > 50 µg/mL, the MIC [11] was > 50 µg/mL and the selectivity ratio [6] was 2. It also gave an MBIC [14] of 7.8 µg/mL, an MBEC90 [7] of 31.25 µg/mL and an MBIC90 [8] of 31.25 µg/mL. For the same compound, the Activity [15] was “Active”, the Activity [16] was 43.5% and the Activity [17] was 34.7%. The Activity [18] was 1.9%, the Activity [19] was 72.4% and the Activity [20] was 55.2%.
CC(=O)NC[C@H]1CN(c2ccc(N3CCOCC3)c(F)c2)C(=O)O1 [LINEZOLID] gave a selectivity ratio [4] of 7.3, an MBEC90 [7] of 50 µg/mL and an MBIC90 [8] of 50 µg/mL. For the same compound, the Activity [15] was “Active”.
